Screens as filed in PubChem.
PKA-R1A act: activates the PKA-R1A holoenzyme complex | activation, % at 11.4 µM | P00514+P68181 | PKA-R1A dissociation, Cy5-IP20 fluorescence polarization; scaled: DMSO 0%, 113 µM cGMP 100% | hit rate 0.083% among 340,000;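 active = percent activation above the mean of all tested compounds plus 3 SD, cut at about 19% in these data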;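 also: higher means more PKAc released from R1A so a rise in polarization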
CRFBP-R2 block: blocks CRF-induced signaling of the CRF-BP/CRF-R2 complex. inhibition, % at 11.8 µM. hit rate 0.59% among 350,000. HEK293 CRF-R2/CRF-BP, CRF-induced calcium fluorescence;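 active = inhibition of the ligand-induced calcium signal above about 50% at the single tested concentration, limit read from the data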
SIRT5 inh: sirtuin-5 (human) deacylase inhibition. Purified SirT5, succinyl-peptide AMC, trypsin-coupled fluorescence. hit rate 1.1% among 330,000. AID 652115. inhibition, % at 15 µM. Q9NXA8; in the data active = inhibition above about 15%
PKA-R2B act: activates the human PKA-R2B holoenzyme complex; hit rate 0.079% among 340,000; PKA-R2B holoenzyme dissociation, Cy5-IP20 fluorescence polarization; R2B truncated from residue 108, S112A mutant; 0% DMSO only, 100% 113 µM cGMP; P22694+P31323; activation, % at 11.4 µM;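 active = activation above a cutoff set at the mean over all compounds plus 3 SD, cut at about 18% in these data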;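 also: higher means more holoenzyme dissociation and a rise in polarization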
Target sequence (P31323 whole entry, looked up, other chains not shown, the tested form may be a part): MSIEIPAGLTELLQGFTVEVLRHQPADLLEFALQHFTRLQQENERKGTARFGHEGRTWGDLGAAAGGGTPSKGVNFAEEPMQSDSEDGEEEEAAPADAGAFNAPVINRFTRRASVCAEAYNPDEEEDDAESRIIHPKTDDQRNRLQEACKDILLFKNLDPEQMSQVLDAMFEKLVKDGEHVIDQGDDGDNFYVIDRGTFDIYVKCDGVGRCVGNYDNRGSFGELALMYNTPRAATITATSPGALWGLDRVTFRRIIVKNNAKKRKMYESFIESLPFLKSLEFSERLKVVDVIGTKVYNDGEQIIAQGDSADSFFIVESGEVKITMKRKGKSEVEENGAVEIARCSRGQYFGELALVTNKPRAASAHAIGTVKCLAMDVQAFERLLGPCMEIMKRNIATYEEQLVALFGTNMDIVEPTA
S100A4 inh HTS: S100A4-myosin IIA interaction inhibition | P26447 | S100A4/TAMRA-MyoIIA peptide fluorescence polarization | AID 652163 | inhibition, % at 10.7 µM | hit rate 0.14% among 360,000;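 active = mean inhibition of at least 70% across replicates, with every replicate also reaching that level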
Target sequence (P26447 whole entry, looked up): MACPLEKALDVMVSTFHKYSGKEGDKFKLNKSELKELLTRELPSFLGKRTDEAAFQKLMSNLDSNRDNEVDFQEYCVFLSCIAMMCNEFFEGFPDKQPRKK
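assay system = human S100A4 monomer with TAMRA-labelled myosin IIA peptide | also added = labelled myosin peptide probe, 5 nM | incubation = 5 min between mix addition and reading | control set = DMSO and TFP controls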
R2B FP artifact: counter-screen for PKA-R2B activators: fluorescence polarization artifacts; shares compounds with PKA-R2B act; FP artifact counterscreen; activation, % at 11.4 µM; hit rate 6% among 270; AID 504796; in the data active = activation above about 20%;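 also: Cy5 labelled IP20 peptide probe with compound but no PKA protein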
PKA-R2B act conf: PKA-R2B complex activation, confirmation; activation, % at 11.4 µM; fluorescence polarization; AID 504797; hit rate 9% among 270; shares compounds with PKA-R2B act; in the data active = activation above about 19%
Target sequence (P31323 whole entry, looked up): as the sequence (P31323 whole entry, looked up, other chains not shown, the tested form may be a part) above
Each line names hits and unclear results; the compound was inactive in the other large screens (follow-up assays come after a bar, where shown). A selection: hits, their analogues and other compounds. The true share with any hit is near 1.5%.

COc1ccc(CCN(Cc2nc3ccccc3c(=O)[nH]2)C(=O)C2CC2)cc1	PKA-R2B act 19 | R2B FP artifact inactive | PKA-R2B act conf inactive
C/C=C/c1ccccc1[C@@H]1[C@@H](CO)N(C(=O)Cc2ccccn2)[C@H]1C#N	none (no result: PKA-R1A act, CRFBP-R2 block, PKA-R2B act)
COc1ccc(Cc2c(-c3ccccc3)nc3ccc(C)cn23)c(C)c1	none (no result: PKA-R1A act, CRFBP-R2 block, PKA-R2B act)
Cc1cccc(C)c1NC(=O)C(NC=O)c1ccc(N(C)C)cc1 (stereo not drawn)	PKA-R2B act 20 (no result: SIRT5 inh, S100A4 inh HTS) | R2B FP artifact inactive | PKA-R2B act conf inactive
CC(C)Oc1ccc(S(=O)(=O)N2CCCCC2)cc1NC(=O)CC1OC(=O)c2ccccc21 (stereo not drawn)	PKA-R2B act 20 | R2B FP artifact inactive | PKA-R2B act conf inactive
CC(/C=C1\SC(=S)N(CCCC(=O)Nc2ccc(C(=O)O)cc2)C1=O)=C\c1ccccc1	none (no result: SIRT5 inh, S100A4 inh HTS)
COCC(=O)Nc1ccc2c(c1)[C@H]1C[C@@H](CC(=O)NCc3ccccc3OC)O[C@@H](CO)[C@H]1O2	none (no result: PKA-R1A act, CRFBP-R2 block, PKA-R2B act)
Fc1ccccc1CSc1nnc2ccc(-c3ccncc3)nn12	PKA-R2B act 19 | R2B FP artifact inactive | PKA-R2B act conf inactive
Cc1ccc(C)c(Nc2nc3c(S(=O)(=O)c4ccccc4)nnn3c3ccccc23)c1	none
OC(CCCN1CCC(O)(c2ccc(Cl)cc2)CC1)c1ccc(F)cc1 (stereo not drawn)	PKA-R2B act 19 | R2B FP artifact inactive | PKA-R2B act conf inactive
CCOC(=O)N1CCN(Cc2nc3c(c(=O)n(C)c(=O)n3C)n2Cc2ccc(F)cc2)CC1	PKA-R2B act 19 | R2B FP artifact inactive | PKA-R2B act conf inactive
Oc1ccccc1OCC(O)c1ccccc1 (stereo not drawn)	PKA-R2B act 19 | R2B FP artifact inactive | PKA-R2B act conf inactive
Oc1ccc(/C=N/Nc2ncnc3nc[nH]c23)cc1	PKA-R2B act 22 | R2B FP artifact inactive | PKA-R2B act conf inactive
COc1ccc(-c2nnc(CSc3nnc(-c4ccncc4)n3C3CCCCC3)o2)cc1OC	none (no result: SIRT5 inh, S100A4 inh HTS)
COc1ccc(S(=O)(=O)N2CCC(C(=O)Nc3c(F)cccc3F)CC2)cc1	PKA-R2B act 21 | R2B FP artifact inactive | PKA-R2B act conf inactive
CCOC(=O)/C(=N\Nc1ccc(Br)cc1)N1CCN(c2ccccc2OC)CC1	PKA-R2B act 21 | R2B FP artifact inactive | PKA-R2B act conf inactive
Cc1ccc(C(=O)Nc2ccccc2C(=O)N2CCOCC2)cc1[N+](=O)[O-]	PKA-R2B act 20 | R2B FP artifact inactive | PKA-R2B act conf inactive
O=c1[nH]cnc2ncc(-c3ccc(O)cc3)nc12	PKA-R2B act 20 | R2B FP artifact inactive | PKA-R2B act conf inactive
Cc1c(Cl)ccc2c1NC(=O)[C@]21N[C@@H](CCC(N)=O)[C@H]2C(=O)N(c3ccc(F)cc3)C(=O)[C@H]21	none (no result: SIRT5 inh, S100A4 inh HTS)
COc1ccc(NC(=O)N(C)C[C@H]2OCCCC[C@@H](C)Oc3ccc(NC(=O)Cc4ccccc4)cc3C(=O)N([C@@H](C)CO)C[C@H]2C)cc1	none (no result: PKA-R1A act, CRFBP-R2 block, PKA-R2B act)
O=C(NC1CC1)c1ccc(F)cc1Cl	PKA-R2B act 23 (no result: SIRT5 inh, S100A4 inh HTS) | R2B FP artifact inactive | PKA-R2B act conf inactive
CC(=O)N1CCN(c2ccc(NC(=O)C(C)Oc3ccc(Cl)cc3Cl)cc2)CC1 (stereo not drawn)	PKA-R2B act 19 | R2B FP artifact inactive | PKA-R2B act conf inactive
Cc1ccc(S(=O)(=O)NNC(=O)C2CC=CCC2C(=O)O)cc1 (stereo not drawn)	PKA-R2B act 21 | R2B FP artifact inactive | PKA-R2B act conf inactive
Cc1cccc(C)c1NC(=O)C(NC=O)c1ccccc1Cl (stereo not drawn)	none (no result: SIRT5 inh, S100A4 inh HTS)
O=C(C[C@@H]1C[C@@H]2c3cc(NC(=O)Nc4ccccc4)ccc3O[C@@H]2[C@H](CO)O1)NC1CCCC1	none (no result: PKA-R1A act, CRFBP-R2 block, PKA-R2B act)
Cc1cc(NCCN2CCOCC2)n2nc(C)c(-c3ccccc3)c2n1	none (no result: SIRT5 inh, S100A4 inh HTS)
CCC(=O)Nc1ccccc1N1CCN(c2ccc(F)cc2)CC1	PKA-R2B act 19 | R2B FP artifact inactive | PKA-R2B act conf inactive
O=C(COC(=O)COc1ccc(Cl)cc1)Nc1ccc2c(c1)OCCO2	PKA-R2B act 19 | R2B FP artifact inactive | PKA-R2B act conf inactive
CC(=O)N(C)C[C@H]1Oc2cc(C#Cc3ccncc3)ccc2S(=O)(=O)N([C@H](C)CO)C[C@H]1C	none (no result: PKA-R1A act, CRFBP-R2 block, PKA-R2B act)
Clc1ccc(CNC2CCN(Cc3ccccc3)CC2)cc1	none
CCC(=O)N(Cc1cc2cc(OC)ccc2[nH]c1=O)c1ccc(C)cc1C	PKA-R2B act 21 (no result: SIRT5 inh, S100A4 inh HTS) | R2B FP artifact inactive | PKA-R2B act conf inactive
Cc1c(C(c2ccccc2)c2c(C)n(C)n(-c3ccccc3)c2=O)c(=O)n(-c2ccccc2)n1C	none
N#Cc1cc([N+](=O)[O-])ccc1NC(=O)COC(=O)C1CCC(=O)N1 (stereo not drawn)	PKA-R2B act 20 | R2B FP artifact inactive | PKA-R2B act conf inactive
CCCNC(=O)[C@@H]1[C@@H](CO)[C@@H]2Cn3c(ccc(-c4ccccc4OC)c3=O)[C@@H]2N1C(=O)CC	none (no result: PKA-R1A act, CRFBP-R2 block, PKA-R2B act)
O=C(c1ccc(F)cc1)N1C[C@H]2[C@@H](c3ccccc31)[C@H](CO)N2C(=O)c1ccc(F)cc1	none (no result: PKA-R1A act, CRFBP-R2 block, PKA-R2B act)
C[C@@H]1CCCCO[C@@H](CN(C)C(=O)C2CCCCC2)[C@H](C)CN([C@H](C)CO)C(=O)c2cc(NC(=O)Nc3ccc4c(c3)OCO4)ccc2O1	none (no result: PKA-R1A act, CRFBP-R2 block, PKA-R2B act)
COc1ccc(-c2nnc(-c3cc4ccccc4oc3=O)o2)cc1	none (no result: SIRT5 inh, S100A4 inh HTS)
O=C(c1cc(F)c(F)cc1Cl)N1CCN(c2ncccn2)CC1	PKA-R2B act 19 | R2B FP artifact inactive | PKA-R2B act conf inactive
C[C@H]1CN([C@@H](C)CO)C(=O)c2cccc(NC(=O)Nc3ccc(C(F)(F)F)cc3)c2O[C@@H]1CN(C)S(=O)(=O)c1ccc(F)cc1	none (no result: PKA-R1A act, CRFBP-R2 block, PKA-R2B act)
C=CCNc1nc2c(c(=O)[nH]c(=O)n2C)n1Cc1cccc(C)c1	PKA-R2B act 22 | R2B FP artifact inactive | PKA-R2B act conf inactive
Cc1cccc2cc(CN(CCCO)C(=O)Nc3ccccc3Cl)c(=O)[nH]c12	PKA-R2B act 23 (no result: SIRT5 inh, S100A4 inh HTS) | R2B FP artifact inactive | PKA-R2B act conf inactive
CCN(CC)CCNC(=O)c1ccc(NC2=NC3CS(=O)(=O)CC3S2)cc1 (stereo not drawn)	PKA-R2B act 19 | R2B FP artifact inactive | PKA-R2B act conf inactive
CCCn1nc(C(=O)Nc2ccc(S(=O)(=O)Nc3nccs3)cc2)c2ccccc2c1=O	none (no result: SIRT5 inh, S100A4 inh HTS)
Cc1ccccc1NC(=O)CCS(=O)(=O)c1ccc(Br)s1	PKA-R2B act 19 | R2B FP artifact inactive | PKA-R2B act conf inactive
Cc1cc(C)c2c(n1)nn1c(NCCN3CCOCC3)cc(C)nc21	PKA-R2B act 18 (no result: SIRT5 inh, S100A4 inh HTS) | R2B FP artifact inactive | PKA-R2B act conf inactive
O=S1(=O)CCOC(CO)CN1Cc1ccc(Cl)c(Cl)c1 (stereo not drawn)	none | R2B FP artifact inactive | PKA-R2B act conf inactive
Cc1noc(C)c1NC(=O)Nc1cccc2c1O[C@@H](CN(C)C(=O)Nc1cccc3ccccc13)[C@@H](C)CN([C@@H](C)CO)C2=O	none (no result: PKA-R1A act, CRFBP-R2 block, PKA-R2B act)
